This note sets out measurements from ChEMBL document CHEMBL3352590, “How a β-D-glucoside side chain enhances binding affinity to thrombin of inhibitors bearing 2-chlorothiophene as P1 moiety: crystallography, fragment deconstruction study, and evaluation of antithrombotic properties” (J Med Chem, 2014).

Converted amounts (≈) assume the structure as drawn. The source made the active and inactive calls. No cut-off for these calls is given here. Some results are limits rather than exact numbers.

In one data set the target is Prothrombin (Bos taurus) (UniProt P00735). The data set can be described thus: Inhibition of bovine thrombin assessed as reduction in hydrolysis of chromogenic substrate S-2238 at 1 mM by Cheng-Prusoff equation analysis.
The target in data set [1] is T1, Coagulation factor X (Homo sapiens, UniProt P00742). The data set can be described thus: Inhibition of human factor10a assessed as reduction in hydrolysis of chromogenic substrate S-2765 at 1 mM by Cheng-Prusoff equation analysis.
Data set [2] deals with Plasma. The data set can be described thus: Profibrinolytic activity in tissue factor-induced human plasma exposed to exogenous tissue plasminogen activator assessed as time needed to lyse 50% fibrin clot by turbidimetric assay. Type of data set: functional, cell-free. An outline of the steps:
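Turbidimetric clot lysis at 37 °C: citrated human plasma spiked with compound or vehicle, plus phospholipids, t-PA (40 ng/mL stock), Tris-NaCl pH 7.4 and TF; clotting started with CaCl2. A405 read each minute for 3 h; lysis time from clot formation to midpoint of turbid-to-clear transition, as percent of vehicle; three independent plasma samples.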

Data set [3] concerns Plasma. The data set can be described thus: Anticoagulant activity in recombinant tissue factor and procoagulant phospholipids-stimulated human citrated plasma assessed as inhibition of thrombin peak by fluorometry based calibrated automated thrombography. It is filed as functional, cell-free. Put shortly: (§1)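 Pooled citrated human plasma spiked with test compounds at 0.01−10 μM or vehicle; 80 μL plasma incubated 10 min at 37 °C; thrombin generation triggered by low tissue factor, phospholipids and calcium. Lag-time, thrombin peak and endogenous thrombin potential (area under curve) read by calibrated automated thrombography and expressed as percent of vehicle control.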

Data set [4] deals with Plasma. Put plainly: Anticoagulant activity in recombinant tissue factor and procoagulant phospholipids-stimulated human citrated plasma assessed as reduction in endogenous thrombin potential by fluorometry based calibrated automated thrombography. Type of data set: functional, cell-free. Put shortly:
as §1

Data set [5] addresses T1, Coagulation factor X. The data set can be described thus: Inhibition of human factor10a assessed as reduction in hydrolysis of chromogenic substrate S-2765 by Cheng-Prusoff equation analysis. An outline of the steps: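 Chromogenic assay at pH 8: 2 nM human fXa with 0.04 mM S-2765, or 0.41 U/mL bovine thrombin with 0.05 mM S-2238 (final). Enzyme preincubated with inhibitor (0.01−100 nM or 0.01−100 μM, ≤1% DMSO); substrate added, A405 followed 5 min.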

The target of data set [6] is T2, Prothrombin (Bos taurus, UniProt P00735). Put plainly: Inhibition of bovine thrombin assessed as reduction in hydrolysis of chromogenic substrate S-2238 by Cheng-Prusoff equation analysis.
Data set [7] in a line: Lipophilicity, logKw of the compound by RP-HPLC method. It is filed as physicochemical. Put shortly: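 RP-HPLC on C18 column at 25 °C, 1.0 mL/min, UV 288 nm; capacity factors k′ = (tR − t0)/t0 measured at MeOH volume fractions 0.8 to 0.4 in 0.05 steps; log k′w taken as the polycratic capacity factor.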
Data set [8] in a line: Aqueous solubility in pH 7.4 0.05 M phosphate buffer by HPLC method. Type of data set: physicochemical. Put shortly: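 Excess solid (4−10 mg) in 0.05 M phosphate buffer pH 7.4 with 0.15 M KCl, shaken 1 h at 25 °C, then 15 min unshaken. Supernatant filtered and quantified by C18 HPLC (MeOH/0.05 M phosphate pH 4.5, UV 288 nm) against calibration curves of peak area.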
Data set [9] is described as follows: Stability in human plasma assessed as unhydrolyzed compound after 4 hrs at 37 degC by HPLC method. The note with it: read-out: Stability. It is filed as ADME, cell-free. An outline of the steps:
(§2)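 10 mM ACN stock diluted to 250 μM final in preheated 37 °C human serum (lyophilized, reconstituted in water). Incubation stopped at fixed times with ice-cold ACN; remaining parent measured by HPLC; first-order half-life derived.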

In data set [10] the test system is Plasma. The data set can be described thus: Anticoagulant activity in recombinant tissue factor and procoagulant phospholipids-stimulated human citrated plasma assessed as increase in time required to generate first traces of thrombin at 2 to 10 uM by fluorometry based calibrated automated thrombography. It is filed as functional, cell-free. An outline of the steps: as §1

Data set [11] can be described thus: Stability in 0.05 M pH 7.4 phosphate buffer containing 0.15 M KCl assessed as unhydrolyzed compound after 4 hrs at 37 degC. The conditions noted are these: read-out: Stability. Type of data set: physicochemical. Put shortly: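 10 mM acetonitrile stock diluted to 250 μM final in 0.05 M phosphate buffer pH 7.40 with 0.15 M KCl, 37 °C; samples withdrawn at t0 and fixed times, filtered and analysed by HPLC (UV 288 nm) for remaining unhydrolyzed compound.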

Data set [12] addresses T1, Coagulation factor X. Put plainly: Inhibition of human factor10a assessed as reduction in hydrolysis of chromogenic substrate S-2765 by Lineweaver-Burk analysis. An outline of the steps:
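Human fXa fixed at 2 nM, S-2765 varied 25−200 μM, without or with inhibitor at four concentrations, pH 8, A405 initial rates; Lineweaver−Burk (1/v vs 1/[S]) plots used to assign inhibition type.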

Data set [13] concerns Plasma. Put plainly: Anticoagulant activity in recombinant tissue factor and procoagulant phospholipids-stimulated human citrated plasma assessed as increase in time required to generate first traces of thrombin at 10 uM by fluorometry based calibrated automated thrombography. Type of data set: functional, cell-free. An outline of the steps: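 Pooled citrated human plasma spiked with test compound or vehicle (0.01−10 μM); clotting triggered by low tissue factor, phospholipids and calcium; thrombin generation followed by calibrated automated thrombography, 80 μL plasma preincubated 10 min at 37 °C. Lag-time = time to first traces of thrombin, expressed as percent of vehicle control plasma.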

Data set [14] addresses T2, Prothrombin. Put plainly: Inhibition of bovine thrombin assessed as reduction in hydrolysis of chromogenic substrate S-2238 by Lineweaver-Burk analysis.
A short description of data set [15]: Half life in human plasma at 37 degC by HPLC method. It is filed as ADME, cell-free. An outline of the steps:
as §2

The mark [16] stands for this setting: Homo sapiens, Plasma, read-out: EC50.
Where [17] appears, read: Homo sapiens, Plasma, read-out: IC50.

T1 sequence (P00742 41-179 limits assumed): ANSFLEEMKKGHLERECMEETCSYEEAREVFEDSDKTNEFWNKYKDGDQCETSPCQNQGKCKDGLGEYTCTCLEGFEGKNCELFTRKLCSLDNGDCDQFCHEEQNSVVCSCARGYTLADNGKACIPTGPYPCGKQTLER
T1 sequence (P00742 235-488 limits assumed): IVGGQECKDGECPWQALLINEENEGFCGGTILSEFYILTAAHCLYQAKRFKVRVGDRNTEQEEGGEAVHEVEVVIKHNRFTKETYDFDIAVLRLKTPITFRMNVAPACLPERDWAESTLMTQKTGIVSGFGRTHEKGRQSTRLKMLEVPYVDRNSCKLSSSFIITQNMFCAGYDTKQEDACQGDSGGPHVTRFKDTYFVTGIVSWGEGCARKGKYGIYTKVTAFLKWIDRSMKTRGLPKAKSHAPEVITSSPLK

One may read the inhibition as the change of the read-out against control, counted positive when it falls. As to `COc1ccccc1NC(=O)C1CCN(C(C)C)CC1`, the inhibition came to 0% at Prothrombin (Bos taurus) and 16% on Coagulation factor X [1].
As a reminder, the EC50 is the concentration giving half of the maximal effect. Broadly, the IC50 is the concentration that gives 50% inhibition. As to `CC1CNc2c(cccc2S(=O)(=O)N[C@@H](CCCNC(=N)N)C(=O)N2CC[C@@H](C)C[C@@H]2C(=O)O)C1` (stereo not given in full) [ARGATROBAN], the EC50 with Plasma [2] (setting [16]) amounted to 600 nM. Further, the half-inhibitory concentration (IC50) in the data set on Plasma [3] came out at 1900 nM; in the data set with Plasma [4] (setting [17]) it was 2400 nM.
The term Ki denotes a dissociation constant, usually derived from enzyme kinetics or from competition with a known ligand. Take `Nc1c(OCCCO)cccc1OCc1cc(-c2ccc(Cl)s2)on1`: the inhibition constant Ki at Coagulation factor X [5] turned out to be 18300 nM; on Prothrombin [6], 29800 nM.
As for `CC(C)N1CCC(C(=O)Nc2ccccc2OCCCO[C@@H]2[C@@H](O)[C@H](O)[C@@H](CO)O[C@H]2O)CC1`, the inhibition at Prothrombin (Bos taurus) amounted to 28%; at Coagulation factor X [1], 14%.
Turning to `Nc1ccccc1OCc1cc(-c2ccc(Cl)s2)on1`, the inhibition constant Ki on Coagulation factor X [5] worked out at 11600 nM; at Prothrombin [6] it was 31000 nM.
For `Nc1c(OCCCO[C@@H]2O[C@H](CO)[C@@H](O)[C@H](O)[C@H]2O)cccc1OCc1cc(-c2ccc(Cl)s2)on1`, the figures for the Ki on Coagulation factor X [5] and at Prothrombin [6] were 6900 nM and 133000 nM, respectively.
As to `CC(C)N1CCC(C(=O)Nc2ccccc2)CC1`, the inhibition came to 16% on Prothrombin (Bos taurus) and 13% at Coagulation factor X [1].
One may read the solubility as the concentration that dissolves in the medium under given conditions. A low value points to a poorly soluble substance. Turning to `CC(C)N1CCC(C(=O)Nc2ccccc2OCc2cc(-c3ccc(Cl)s3)on2)CC1`, in [7], the logKw is listed as 3.49. For the same molecule, in data set [8], the concentration in solution (solubility) was 530 µM (≈ 244 µg/mL). The inhibition constant Ki on Coagulation factor X [5] came to 0.6 nM; on Coagulation factor X [12], 0.11 nM. For the same molecule, the remaining at 4 h in data set [9] and in data set [11] was greater than 90% throughout. Further, in the data set with Plasma [10], the outcome was Active. Besides, the EC50 result in the data set with Plasma [2] is recorded as “Not Active”. Further, the IC50 in the data set on Plasma [3] is 10000 nM; in the data set on Plasma [4], “Not Active”. For the same molecule, the fold change (FC) with Plasma [13] amounted to 3.
`CC(C)N1CCC(C(=O)Nc2c(OCCCO[C@@H]3O[C@H](CO)[C@@H](O)[C@H](O)[C@H]3O)cccc2OCc2cc(-c3ccc(Cl)s3)on2)CC1` showed a logKw in data set [7] of 3.07. In data set [8], the solubility amounted to 7330 µM (≈ 5100 µg/mL). Also, the Ki at Coagulation factor X [5] was found to be 0.09 nM; at Prothrombin [14], 96 nM; on Coagulation factor X [12], 0.87 nM; at Prothrombin [6] it was 100 nM. Also, the remaining at 4 h in data set [9] and in [11] was greater than 90% each time. For the same molecule, in the data set on Plasma [10], the result was Active. Besides, the concentration giving a half-maximal response (EC50) with Plasma [2] (setting [16]) stood at 300 nM. The half-maximal inhibitory concentration (IC50) in the data set with Plasma [3] was determined as 300 nM; in the data set with Plasma [4] (setting [17]) it was 3400 nM. Also, the fold change (FC) with Plasma [13] amounted to 15.
What is called half-life is the time in which the quantity being followed falls by half. Low values mean rapid decline, high ones slow decline. In turn, `CC(=O)OC[C@H]1O[C@@H](OCCCOc2cccc(OCc3cc(-c4ccc(Cl)s4)on3)c2NC(=O)C2CCN(C(C)C)CC2)[C@H](OC(C)=O)[C@@H](OC(C)=O)[C@@H]1OC(C)=O` showed a logKw in data set [7] of 5.07. In addition, the solubility in data set [8] is less than 1 µM. The Ki on Coagulation factor X [5] came to 0.25 nM; on Prothrombin [6], 160 nM. The result with Plasma [10] was Active. Besides, the remaining at 4 h in data set [11] was greater than 90%. Besides, in the data set on Plasma [2] (setting [16]), the EC50 came to 1800 nM. Also, the IC50 in the data set on Plasma [3] was found to be 1200 nM; in the data set with Plasma [4] (setting [17]), 10000 nM. Also, in [15], the half-life was 2.8 h. Also, the fold change (FC) with Plasma [13] was 9.
